Screening results deposited in PubChem by several laboratories.
CSC inhib: cancer stem cell inhibition; cancer stem cell-like cells viability, luminescence; inhibition, % at 7.5 µM; 300,000 compounds, 1.1% hits; AID 2717; in the data active = inhibition above about 75%; inconclusive = no clear call, values can overlap the other calls; tested in HMLE shEcad cells
Mdm2-MdmX inh: disrupts the human Mdm2-MdmX interaction. SaOS-2 split-luciferase Mdm2/MdmX complementation, luminescence. inhibition, % at 8 µM. 330,000 compounds, 3% hits;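 active = inhibition of at least 50% at 8 µM in the primary screen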
Target sequence (O15151 whole entry, looked up): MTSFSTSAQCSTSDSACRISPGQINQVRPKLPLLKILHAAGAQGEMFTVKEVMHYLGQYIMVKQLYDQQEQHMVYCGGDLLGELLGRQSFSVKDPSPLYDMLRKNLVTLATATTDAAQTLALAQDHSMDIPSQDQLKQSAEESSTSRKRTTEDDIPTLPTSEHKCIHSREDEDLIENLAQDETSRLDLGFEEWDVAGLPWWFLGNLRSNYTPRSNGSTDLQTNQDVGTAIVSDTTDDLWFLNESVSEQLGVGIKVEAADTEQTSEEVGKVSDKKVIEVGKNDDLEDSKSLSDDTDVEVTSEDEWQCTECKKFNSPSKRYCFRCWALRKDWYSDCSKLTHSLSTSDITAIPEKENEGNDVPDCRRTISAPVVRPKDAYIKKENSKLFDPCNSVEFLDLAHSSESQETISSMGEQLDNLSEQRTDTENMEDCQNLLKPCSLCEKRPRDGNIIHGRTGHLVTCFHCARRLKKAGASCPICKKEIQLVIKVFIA
Target sequence (Q00987 whole entry, looked up): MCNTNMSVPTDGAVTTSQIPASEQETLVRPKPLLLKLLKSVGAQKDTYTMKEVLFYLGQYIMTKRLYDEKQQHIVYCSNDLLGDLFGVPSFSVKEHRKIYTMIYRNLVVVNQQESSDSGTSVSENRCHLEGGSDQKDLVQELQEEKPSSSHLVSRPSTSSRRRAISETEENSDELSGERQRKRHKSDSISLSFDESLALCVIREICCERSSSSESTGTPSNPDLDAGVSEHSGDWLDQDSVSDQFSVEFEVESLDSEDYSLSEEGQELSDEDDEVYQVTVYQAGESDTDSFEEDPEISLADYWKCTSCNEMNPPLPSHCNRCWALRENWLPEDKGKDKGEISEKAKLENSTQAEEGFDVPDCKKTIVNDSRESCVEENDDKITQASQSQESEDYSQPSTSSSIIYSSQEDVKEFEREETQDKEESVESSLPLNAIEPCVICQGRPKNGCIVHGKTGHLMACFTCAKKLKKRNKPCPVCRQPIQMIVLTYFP
Beta cell apopt: beta cell apoptosis inhibition | INS-1E cytokine-induced death, ATP luminescence, 48 h; percent of positive-control rescue, neutral wells zero | protection from apoptosis, % (test concentration not listed) | 300,000 compounds, 0.8% hits | AID 435005;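 active = Every replicate reaches about 75%, or at least half do and their mean reaches it too, limit read from the data; inconclusive = At least half of replicates reach the limit but their mean does not; inactive = Under half of replicates reach the limit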;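 note: 0% = cytokine-treated negative control wells and 100% = positive control rescue; higher means more ATP so stronger rescue from cytokine killing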
CHOP UPR activ: activators of apoptotic arm of unfolded protein response (CHOP) | AID 449763 | activation, % at 10 µM | CHO-CHOP luciferase reporter, UPR activation, luminescence; percent of tunicamycin response over DMSO baseline | 330,000 compounds, 0.34% hits;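 active = at 10 µM dose, activation of 40% or more, normalized to positive control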;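 note: 100% = tunicamycin at 10 µg/mL and 0% = DMSO alone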
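System: CHO CHOP reporter cells. Amount: 500 cells per well. Buffer or medium: F12 medium, 10% FBS. Compound dosing: one dose, 10 µM in 0.5% DMSO. Incubation: 6 h compound exposure at 37 °C after overnight seeding. Technique: Steady-Glo luciferase luminescence. Benchmarks: tunicamycin and DMSO controls.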
XBP1 UPR activ: adaptive UPR (XBP1) activation; CHO-XBP1 luciferase reporter, IRE1-XBP1 UPR activation, luminescence; percent of tunicamycin response, DMSO as zero; AID 463104; 330,000 compounds, 0.33% hits; activation, % at 20 µM;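 active = versus positive control, 20 µM dose yields 30% or more activation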;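 note: 100% = tunicamycin at 10 µg/mL and 0% = DMSO only wells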
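assay system = CHO-XBP1 luciferase reporter cells | amount = 1000 cells/well | buffer or medium = F12 plus 10% FBS | compound dosing = single point, 20 µM final compound, 1% DMSO | incubation = 16-18 h cell attachment at 37 °C, then 6 h compound exposure | detection = Steady-Glo luminescence read | controls = tunicamycin 10 µg/mL and vehicle-only wells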
T cruzi inh: blocks replication of Trypanosoma cruzi | T. cruzi beta-gal in NIH3T3, luminescence, 90 h | 300,000 compounds, 1.4% hits | inhibition, % (no concentration beside the values);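 active = mean inhibition across valid replicates above about 55%, limit read from the data; inconclusive = mean below that limit but half or more replicates reach it; inactive = mean below it, under half of replicates reach it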;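 note: signal also drops with host cell toxicity which is not excluded here; 0% = plate median of DMSO wells and 100% = zero luminescence signal; higher percent means less beta-gal luminescence so fewer parasites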
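Assay system: NIH/3T3 fibroblasts plus reporter T. cruzi. Amount: NIH/3T3 cells, 5,000 per well. Buffer or medium: DMEM, 2% fetal bovine serum. Doses: compound pinned at 50 nL/well, DMSO. Schedule: ≥90 h infection period, 3 h prior cell attachment. Signal: luminescent β-galactosidase signal after 60 min lysis. Read-out: parasite load inhibition, %.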
Mdm2-MdmX conf: confirmation of human Mdm2/MdmX interaction inhibitors; shares compounds with Mdm2-MdmX inh; Mdm2-MdmX binding, luminescent assay; inhibition, % at 8 µM; 10,000 compounds, 55% hits; in the data active = inhibition above about 40%
FLuc counter: full-length luciferase inhibition in Mdm2/MdmX counter-screen; SaOS-2 full-length luciferase counterscreen, luminescence; AID 504607; 6,200 compounds, 77% hits; inhibition, % at 8 µM; shares compounds with Mdm2-MdmX inh;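 active = mean inhibition at 8 µM reaching about 37%, which flags the compound as non-specific, limit read from the data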;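 note: p53-null SaOS-2 cells with luciferase driven by a doxycycline-inducible promoter; compound on cells about two nights before reading with doxycycline added after day one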
* = called active by the depositor; ? = inconclusive; / = not tested or not shown. An excerpt weighted towards active compounds, which were near 5% of everything screened.

SMILES	CSC inhib	Mdm2-MdmX inh	Beta cell apopt	CHOP UPR activ	XBP1 UPR activ	T cruzi inh	Mdm2-MdmX conf	FLuc counter
Clc1ccc(-c2csc(=Nc3cccnc3)n2CCCn2ccnc2)cc1Cl	8.8	66.3*	22.9	3.7	-0.4	57.1*	35.9	55.4*
CCN(CC)S(=O)(=O)c1ccc(N2CCOCC2)c(NC(=O)COc2ccccc2C)c1	/	-9.9	9.4	-1.2	-0.8	/	/	/
O=C(Nc1ccc(Cl)c(S(=O)(=O)N2CCOCC2)c1)c1ccc(OCC2CCCO2)cc1 (stereo not drawn)	-1.5	74.9*	4.5	0.6	-4.2	-27.3	65.2*	59.5*
C/C(=N\NC(=O)c1cc(-c2cccnc2)nc2ccccc12)c1ccc(O)cc1O	100.0*	65.8*	90.5*	-1.5	-2.8	47.3	79.5*	22.7
CCOc1ccc(OCc2cccc(C(=O)O)c2)cc1	49.4	60.9*	13.3	-9.5	-6.1	-10.4	93.8*	7.2
COc1ccc(OC)c(Nc2nc(-c3cccc([N+](=O)[O-])c3)nc3ccccc23)c1	7.8	59.5*	-8.6	2.6	7.3	27.7	-4.8	/
COc1ccc(NC(=O)c2ccccc2N2C(=O)C3C4C=CC(C5CC45)C3C2=O)c(OC)c1 (stereo not drawn)	-16.2	-2.2	-9.9	4.4	-3.2	-1.4	/	/
CSc1ccc(CN(C)C(=O)COc2ccc(C(=O)c3ccccc3)cc2)cc1	-10.7	65.4*	-13.2	0.3	0.5	6.4	59.4*	96.4*
O=c1cc(N2CCN(c3cccc(Cl)c3)CC2)[nH]c(=O)n1C1CCCCC1	65.6	84.4*	88.6*	-2.6	5.6	15.8	72.0*	39.6*
COc1cc(OC)c(OC)cc1/C=C1\Oc2cc(OCC(=O)N3Cc4ccccc4C[C@H]3C(=O)O)ccc2C1=O	0.6	-4.3	5.7	-1.5	-0.4	14.9	/	/
CC(=O)C(C(c1ccccc1)c1c[nH]c2ccccc12)[N+](=O)[O-] (stereo not drawn)	71.2	52.6*	-1.9	-0.9	-1.2	-0.7	60.6*	56.9*
CNC(=S)N/N=C/c1ccc(-c2cccc(C(=O)O)c2)o1	14.9	20.9	22.4	0.6	-3.5	-0.7	/	/
COc1ccc(C(=O)NC(=S)NNC(=O)c2ccc(C)cc2)cc1	19.3	48.9	7.0	-2.9	3.2	16.2	/	/
COc1ccc(NC(=O)N(C)C[C@H]2Oc3c(NC(=O)C4CCCCC4)cccc3C(=O)N([C@H](C)CO)C[C@@H]2C)cc1	/	13.2	1.1	0.9	0.7	/	/	/
COC(=O)[C@@H]1CC[C@H](C)[C@@H](c2ccc(C)cc2)N1C(=O)c1ccc(/C=N/O[C@@H](C)CN2CCCCc3nc(C)c(C)cc32)cc1	89.8*	89.2*	15.6	16.9	7.7	41.3	25.3	/
CCCc1nnc(NC(=O)CCS(=O)(=O)Cc2ccccc2)s1	-9.2	57.0*	-21.0	0.7	-1.1	-8.9	6.5	/
Oc1ccc(N=Nc2ccc3c(c2)OCCO3)c2cccnc12	/	77.4*	/	8.3	-1.8	83.4*	89.3*	52.6*
COC(=O)c1c(NC(=O)CN2CCC3(O)CCCCC3C2c2ccc(F)cc2)sc(C)c1C (stereo not drawn)	46.1	53.3*	-3.3	2.4	-1.3	27.5	26.8	/
Cn1nc(C(F)(F)F)c(C#N)c1N1CCN(c2ccccc2)CC1	0.2	40.8	-12.2	-0.3	-0.8	1.7	/	/
COc1ccccc1CN(C)C(=O)COC(=O)c1c(C)noc1C	-15.0	2.2	-2.2	1.1	1.8	/	/	/
Cc1ccc(Cl)cc1Nc1nc(-c2sc(NC(=O)c3ccco3)nc2C)cs1	62.6	81.1*	-13.8	2.2	6.6	16.8	32.4	/
COc1cnc(-c2ccccn2)nc1Oc1ccccc1	-1.2	-11.3	/	-1.2	-0.1	-1.0	/	/
CN1CCN(c2cc(=O)n(C3CCCCC3)c(=O)[nH]2)CC1	0.3	-6.5	-4.0	0.6	1.5	4.1	/	/
Cc1ccc(C(=O)c2cc([N+](=O)[O-])ccc2N2CCCCC2)cc1C	-19.4	63.9*	/	0.9	4.2	6.4	57.8*	60.4*
COc1ccc(-c2nn(-c3ccccc3)cc2C(=O)N2c3ccc(C)cc3C3CN(C)CCC32)cc1 (stereo not drawn)	/	53.9*	14.7	2.4	-2.9	39.9	35.5	73.8*
SMILES	CSC inhib	Mdm2-MdmX inh	Beta cell apopt	CHOP UPR activ	XBP1 UPR activ	T cruzi inh	Mdm2-MdmX conf	FLuc counter
COc1ccc(/C=C\C(=O)O[C@@H]2C(O)C(O[C@@H]3OC(C)[C@H](O[C@@H]4OCC(O[C@H]5O[C@H](CO)[C@@H](O)C(O)C5O)C(O)C4O)C(O)C3O)[C@H](OC(=O)[C@]34CCC(C)(C)C[C@@H]3C3=CCC5[C@@]6(C)CC(O)C(O[C@@H]7OC(CO)C(O)[C@H](O)[C@H]7O)[C@@](C)(C(=O)O)C6CC[C@@]5(C)[C@]3(CO)CC4)O[C@H]2C)cc1 (stereo partly drawn)	64.6	78.7*	36.7	5.5	21.3	/	58.6*	17.2
COc1ccc(NC(=O)Cc2ccccc2)cn1	-5.4	0.5	1.3	-1.4	-1.4	-5.8	/	/
CC/C(=N/Nc1cccc(Cl)c1)c1cnnc(SC)n1	-0.5	54.1*	-4.6	-0.7	-1.6	27.0	38.9	71.0*
CC(C)(C)Nc1nc(OCC(F)(F)F)nc(OCC(F)(F)F)n1	1.1	21.6	1.6	-0.6	-3.4	-11.6	/	/
O=C1C(Cl)=C(NCCN2CCCCC2)C(=O)c2ccccc21	107.5*	98.9*	112.2*	22.8	2.1	67.2*	11.7	/
COC(=O)C1=C(C)NC(C)=C(C(=O)OC)C1c1cc2cc(C)ccc2[nH]c1=O	-9.3	-31.7	-1.7	-0.9	-1.4	13.7	/	/
COc1ccc(CCNc2ncnc3[nH]ncc23)cc1OC	14.6	-9.6	-6.0	0.7	-1.6	-13.9	/	/
Cc1ccc(-n2cc(C(=O)c3ccc(N4CCN(C)CC4)cc3)nn2)cc1Cl	/	98.0*	-1.6	8.9	7.2	13.5	4.1	/
COc1cc(/C=C(/C#N)C(=O)NCCc2c[nH]c3ccccc23)ccc1OCc1ccccc1F	46.8	62.8*	36.7	16.6	17.5	16.1	7.2	/
Cc1ccc(S(=O)(=O)N2CCOCC2)cc1C(=O)NCc1ccccc1CN1CCCC1	-11.2	5.5	6.8	0.6	-2.1	/	/	/
CC(C)C(=O)NC(=S)Nc1ccc(S(=O)(=O)N(C)Cc2ccccc2)cc1	42.2	38.5	4.0	-2.9	-1.9	/	/	/
O=C(NCCN1CCCC1)c1ccccc1Cl	-2.1	-2.6	-0.7	0.8	-1.1	2.4	/	/
Cc1ccc(C)c(N2CCN(C(=O)C(Cc3ccccc3)n3cccc3)CC2)c1 (stereo not drawn)	29.9	50.1*	-1.8	0.6	-4.0	46.0	27.5	/
CCN(CC)CCNc1ncnc2c1sc1nc(N3CCCC3)c3c(c12)CC(C)(C)OC3	19.6	59.0*	2.9	1.5	4.5	60.8*	31.9	/
Cc1nc(SCC(=O)NCC2CCCO2)c2cc(-c3ccccc3)sc2n1 (stereo not drawn)	/	71.3*	1.8	2.0	2.1	/	15.1	/
COc1ccc(C2c3ccc4ccccc4c3Oc3ncn(Cc4ccco4)c(=N)c32)cc1OC (stereo not drawn)	79.8*	85.1*	-2.0	5.3	0.5	-3.1	54.3*	67.0*
COc1ccc(-c2nc3ccccc3n2Cc2ccc(C)cc2)cc1	-16.0	11.3	3.6	0.8	-0.5	37.3	/	/
